In publication PMC6843717 (ACS Omega, 2019):
Values joined by “and” are separate entries in the source; they are usually repeats but may differ in a detail not shown here. Equal entries are not always repeated. Marks after values point to notes of the source that are not given here.

What was measured:
[1] = reported for other anticancer drugs; cited from earlier work
[2] = Plasma pharmacokinetics after single IP or PO dose; format: in vivo, Balb/c mice
Procedure, shortened: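 Female BALB/c mice, 4–5 weeks old, acclimated 1 week. Single 10 mg/kg dose (0.1 mL in 12.5% ethanol/12.5% cremophor/75% PBS, pH 7.4), IP or oral gavage. Five mice per time point (0.08–12 h) bled by cardiac puncture into citrate. Plasma protein-precipitated and analysed by SFC-MS/MS (ESI+, m/z 339.1→179.9). λz by terminal log-linear regression; relative bioavailability PO vs IP.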

[3] = Tissue distribution after single IP or PO dose; format: in vivo, BALB/c mice; conditions: for MRT inf / Vd/F / concentration at 30 min / half-life / k el / tissue uptake / Tmax: 10 mg/kg; for Tmax / AUC0–t / Cl/F: mean ± SEM
Procedure, shortened: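 Same single 10 mg/kg IP or PO dosing in female BALB/c mice. Liver, heart, spleen, kidneys and lungs taken at 0.17, 0.5, 1 and 3 h (n = 5), saline-flushed and snap-frozen. Tissue homogenized 1:4 w/v in pH 7.4 saline, liquid–liquid extracted with internal standard, quantified by SFC-MS/MS. Localization index = tissue %ID/g over plasma %ID/mL; mean ± SEM.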

[4] = MBQ-167 distribution in mouse mammary tumors; format: in vivo, SCID mice; conditions: 2.5 mg/kg BW 24 h prior to sacrifice, 3-month multiple low-dose regimen
Procedure, shortened: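 Female SCID mice, 4 weeks old, received 2 × 10^6 GFP-tagged MDA-MB-468 cells into the mammary fat pad. After 1 week, vehicle or 2.5 mg/kg ip was given three times weekly for 3 months. Twenty-four hours after the last dose, five mice per arm got 10 mg/kg 30 min before sacrifice. Tumours were saline-flushed, snap-frozen, homogenized, extracted and quantified by SFC-MS/MS (n = 5).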

[5] = Stability of MBQ-167 in mouse plasma; format: physicochemical; conditions: for postpreparative stability RE%: 8 h; for short term stability RE%: 4 h at benchtop; for freeze–thaw stability RE% / long term stability RE%: −80 °C; for freeze–thaw stability RE%: 3 cycles 24 h
Procedure, shortened: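 Spiked mouse plasma QCs (calibration 1.5–1000 ng/mL) quantified by SFC-MS/MS after protein precipitation; RE% against nominal. Short-term: 2.5 and 950 ng/mL, 4 h at room temperature. Postpreparative: three QC levels (2.5, 450, 950 ng/mL) held at 4 °C. Long-term: −80 °C for 15 and 134 days. Freeze–thaw: three 24 h cycles at −80 °C.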

[6] = Stability of MBQ-167 in mouse liver; format: physicochemical; conditions: for postpreparative stability RE% / short term stability RE% / freeze–thaw stability RE% / long term stability RE%: liver; for postpreparative stability RE%: 8 h; for short term stability RE%: 3 h in an ice bucket; for freeze–thaw stability RE% / long term stability RE%: −80 °C; for freeze–thaw stability RE%: 3 cycles 24 h; for long term stability RE%: 90 days
Procedure, shortened: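 Spiked mouse tissue QCs (calibration 10–1000 ng/mL) quantified by SFC-MS/MS; RE% against nominal. Short-term: 15 and 950 ng/mL, 3 h in an ice bucket. Postpreparative: 15, 450 and 950 ng/mL, 8 h at 4 °C. Long-term: −80 °C for 90 days. Freeze–thaw: three 24 h cycles at −80 °C.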

Cdc42 = conditions: read-out: IC50 for Cdc42 activation; cited from earlier work
[7] = system: HER2-type mammary fat pad tumor; conditions: 10 mg/kg BW; immunocompromised mice; cited from earlier work
[8] = female, BALB/c, mouse, plasma, ip, 10 mg/kg
[9] = female, BALB/c, mouse, plasma, po, 10 mg/kg
[10] = plasma, intraperitoneal 10 mg/kg, mean ± SEM
[11] = female, BALB/c, mouse, heart, ip
[12] = female, BALB/c, mouse, heart, po
[13] = female, BALB/c, mouse, kidneys, ip
[14] = female, BALB/c, mouse, kidneys, po
[15] = female, BALB/c, mouse, liver, ip
[16] = female, BALB/c, mouse, liver, po
[17] = female, BALB/c, mouse, lungs, ip
[18] = female, BALB/c, mouse, lungs, po
[19] = female, BALB/c, mouse, spleen, ip
[20] = female, BALB/c, mouse, spleen, po

CCn1c2ccccc2c2cc(Nc3ccnc(NCCCN4CCOCC4)n3)ccc21 [EHop-016]
bioavailability (F) [1]: 40%

CCn1c2ccccc2c2cc(-n3nncc3-c3ccccc3)ccc21 [MBQ-167]
systemic clearance adjusted by F ([2]; PO administration): 136.5 mL/h
clearance ([2]; female, BALB/c, mouse, plasma, 10 mg/kg): ~83.3 mL/min/kg
AUC(0-t) [2, 8]: 1640 ± 291 ng·h/mL
Cmax [2, 8]: 2970 ± 1380 ng/mL
MRT inf [2, 8]: 1.9 ± 0.1 h
Tmax [2, 8]: 0.22 ± 0.14 h
concentration at 30 min [2, 8]: 840 ng/mL
half-life [2, 8]: 2.17 ± 0.06 h
AUC(0-t) [2, 9]: 585 ± 150 ng·h/mL
Cmax [2, 9]: 619 ± 195 ng/mL
MRT inf [2, 9]: 1.9 ± 0.1 h
Tmax [2, 9]: 0.5 h
half-life [2, 9]: 2.6 ± 0.2 h
time to elimination from plasma and tissues ([2]; following administration by both routes): 6 to 8 h
drug remaining in the bloodstream ([2]; from apparent volume of distribution vs blood volume 1.5–2.0 mL): less than 1%
clearance rate as share of liver blood flow in the mouse ([2]; mouse, in vivo): ~85%
F (relative bioavailability) ([2]; oral gavage relative to IP, 10 mg/kg, mean ± SEM): 35% and 35 ± 3%
Cl/F [2, 10]: 129 mL/h and 129 ± 24 mL/h
Kel [2, 10]: 0.320 ± 0.009 h^–^1
Kel ([2]; plasma, oral gavage 10 mg/kg, mean ± SEM): 0.27 ± 0.02 h^–^1
Cl/F ([2]; plasma, oral gavage 10 mg/kg, mean ± SEM, 10 mg/kg): 390 mL/h and 390 ± 111 mL/h
MRT inf [3, 11]: 0.98 ± 0.01 h
Vd/F [3, 11]: 0.334 ± 0.139 L
concentration at 30 min [3, 11]: 797 ng/g
half-life [3, 11]: 0.97 ± 0.12 h
k el [3, 11]: 0.000206 s⁻¹
tissue uptake [3, 11]: 0.4 ± 0.11 %ID/g
Tmax ([3]; female, BALB/c, mouse, heart, ip, Tmax, IP 10 mg/kg): 0.5 h
MRT inf [3, 12]: 1.03 ± 0.05 h
Vd/F [3, 12]: 0.674 ± 0.101 L
half-life [3, 12]: 1.34 ± 0.03 h
k el [3, 12]: 0.000144 s⁻¹
tissue uptake [3, 12]: 0.22 ± 0.03 %ID/g
Tmax ([3]; female, BALB/c, mouse, heart, po, Tmax, PO 10 mg/kg): 0.5 h
MRT inf [3, 13]: 2.12 ± 0.07 h
Vd/F [3, 13]: 0.023 ± 0.012 L
concentration at 30 min [3, 13]: 10500 ng/g
half-life [3, 13]: 1.39 ± 0.08 h
k el [3, 13]: 0.000139 s⁻¹
tissue uptake [3, 13]: 6 ± 1.4 %ID/g
MRT inf [3, 14]: 2.7 ± 0.5 h
Vd/F [3, 14]: 0.188 ± 0.035 L
half-life [3, 14]: 3.4 ± 0.9 h
k el [3, 14]: 6.67e-05 s⁻¹
tissue uptake [3, 14]: 1.6 ± 0.4 %ID/g
MRT inf [3, 15]: 3.56 ± 0.83 h
Vd/F [3, 15]: 0.07 ± 0.009 L
concentration at 30 min [3, 15]: 4560 ng/g
half-life [3, 15]: 2.24 ± 0.81 h
k el [3, 15]: 0.000139 s⁻¹
tissue uptake [3, 15]: 2.3 ± 0.2 %ID/g
Tmax ([3]; female, BALB/c, mouse, liver, ip, Tmax, IP 10 mg/kg): 0.5 h
MRT inf [3, 16]: 5 ± 1 h
Vd/F [3, 16]: 0.135 ± 0.108 L
half-life [3, 16]: 1.9 ± 0.6 h
k el [3, 16]: 0.000119 s⁻¹
tissue uptake [3, 16]: 1.6 ± 0.7 %ID/g
Tmax ([3]; female, BALB/c, mouse, liver, po, Tmax, PO 10 mg/kg): 0.5 h
MRT inf [3, 17]: 1.27 ± 0.06 h
Vd/F [3, 17]: 0.201 ± 0.038 L
half-life [3, 17]: 1.84 ± 0.24 h
k el [3, 17]: 0.000108 s⁻¹
tissue uptake [3, 17]: 0.72 ± 0.08 %ID/g
Tmax ([3]; female, BALB/c, mouse, lungs, ip, Tmax, IP 10 mg/kg): 0.5 h
MRT inf [3, 18]: 0.89 ± 0.08 h
Vd/F [3, 18]: 0.01 ± 0.004 L
half-life [3, 18]: 0.89 ± 0.18 h
k el [3, 18]: 0.000242 s⁻¹
tissue uptake [3, 18]: 13 ± 5 %ID/g
Tmax ([3]; female, BALB/c, mouse, lungs, po, Tmax, PO 10 mg/kg): 0.5 h
MRT inf [3, 19]: 2 ± 0.08 h
Vd/F [3, 19]: 0.268 ± 0.135 L
concentration at 30 min [3, 19]: 1620 ng/g
half-life [3, 19]: 1.89 ± 0.11 h
k el [3, 19]: 0.000103 s⁻¹
tissue uptake [3, 19]: 0.81 ± 0.16 %ID/g
MRT inf [3, 20]: 5.7 ± 0.2 h
Vd/F [3, 20]: 0.535 ± 0.042 L
half-life [3, 20]: 11 ± 3 h
k el [3, 20]: 2.22e-05 s⁻¹
tissue uptake [3, 20]: 0.26 ± 0.06 %ID/g
AUC0–t ([3]; heart, IP 10 mg/kg): 0.46 ± 0.14 h %ID/g
Cl/F ([3]; heart, IP 10 mg/kg): 224 ± 66 mL/h
AUC0–t ([3]; heart, PO 10 mg/kg): 0.22 ± 0.03 h %ID/g
Cl/F ([3]; heart, PO 10 mg/kg): 347 ± 44 mL/h
AUC0–t ([3]; kidneys, IP 10 mg/kg): 16.3 ± 7.2 h %ID/g
Cl/F ([3]; kidneys, IP 10 mg/kg): 12 ± 7 mL/h
AUC0–t ([3]; kidneys, PO 10 mg/kg): 2.5 ± 0.9 h %ID/g
Cl/F ([3]; kidneys, PO 10 mg/kg): 51 ± 25 mL/h
AUC0–t ([3]; liver, IP 10 mg/kg): 3.9 ± 1.3 h %ID/g
Cl/F ([3]; liver, IP 10 mg/kg): 31 ± 13 mL/h
AUC0–t ([3]; liver, PO 10 mg/kg): 4 ± 2 h %ID/g
Cl/F ([3]; liver, PO 10 mg/kg): 37 ± 23 mL/h
AUC0–t ([3]; lungs, IP 10 mg/kg): 0.86 ± 0.20 h %ID/g
Cl/F ([3]; lungs, IP 10 mg/kg): 82 ± 26 mL/h
AUC0–t ([3]; lungs, PO 10 mg/kg): 17 ± 7 h %ID/g
Cl/F ([3]; lungs, PO 10 mg/kg): 10 ± 6 mL/h
Tmax ([3]; lungs, PO 10 mg/kg): 0.28 ± 0.11 h
AUC0–t ([3]; spleen, IP 10 mg/kg): 1.4 ± 0.5 h %ID/g
Cl/F ([3]; spleen, IP 10 mg/kg): 93 ± 42 mL/h
AUC0–t ([3]; spleen, PO 10 mg/kg): 1.5 ± 0.2 h %ID/g
Cl/F ([3]; spleen, PO 10 mg/kg): 44 ± 16 mL/h
detection of MBQ-167 in tumor [4]: not detected
stability in plasma (±15% RSD, RE) ([5]; incubation at ambient temperature for four hours): stable
postpreparative stability in autosampler conditions ([5]; plasma, 4 °C): 8 h
long-term stability at −80 °C ([5]; plasma, high drug concentration): 134 days
long-term stability at −80 °C ([5]; plasma, low drug concentration): 15 days
postpreparative stability RE% ([5]; plasma, spiked 2.5 ng/mL, 4 °C): 8.0%
short term stability RE% ([5]; plasma, spiked 2.5 ng/mL): 4.0%
freeze–thaw stability RE% ([5]; plasma, spiked 2.5 ng/mL): –2.7%
long term stability RE% ([5]; plasma, spiked 2.5 ng/mL, 15 days): 12.6 ^b %
postpreparative stability RE% ([5]; plasma, spiked 950 ng/mL, 4 °C): 15.2%
short term stability RE% ([5]; plasma, spiked 950 ng/mL): –0.5%
freeze–thaw stability RE% ([5]; plasma, spiked 950 ng/mL): –1.2%
long term stability RE% ([5]; plasma, spiked 950 ng/mL, 134 days): –1.0 ^d %
freeze–thaw stability ([5]; plasma, three freeze–thaw cycles lasting 24 h): stable
stability in tissues ([6]; incubation in an ice bucket for 3 h): stable
postpreparative stability RE% ([6]; spiked 15 ng/mL, 4 °C): –15%
short term stability RE% ([6]; spiked 15 ng/mL): 0.1%
freeze–thaw stability RE% ([6]; spiked 15 ng/mL): 1.5%
long term stability RE% ([6]; spiked 15 ng/mL): 6.5%
postpreparative stability RE% ([6]; spiked 950 ng/mL, 4 °C): –6.7%
short term stability RE% ([6]; spiked 950 ng/mL): –12.2%
freeze–thaw stability RE% ([6]; spiked 950 ng/mL): –3.2%
long term stability RE% ([6]; spiked 950 ng/mL): 9.2%
postpreparative stability in autosampler conditions ([6]; tissues, 4 °C): 8 h
long-term stability at −80 °C ([6]; tissues, both low and high concentrations of quality control samples): 90 days
freeze–thaw stability ([6]; tissues, three freeze–thaw cycles lasting 24 h): stable
reduction of HER2-type mammary fat pad tumor growth [7]: ~90%
reduction of metastasis [7]: ~90% and ~99%
